Columns and labels:
[1] = folding enthalpy; higher = less favourable; fluorescence melt of hairpins on a sequencing array, two-state fit; conditions: sodium 0.088 M
Procedure, shortened: (§1)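 Two-state fits, bootstrapped, provided melting temperature and folding enthalpy from Cy3 fluorescence normalised to pre-quench Cy3 and to control constructs. Library hairpins with annealed Cy3 and quencher oligos were imaged on a sequenced MiSeq flow cell in 50 mM Na-HEPES pH 8.0, 25 mM NaCl, at 2.5 °C intervals up to 60 °C. Four replicates were combined with inverse-variance weighting. A 9.35 °C upward shift was applied to fitted temperatures to match UV melts.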

[2] = melting temperature; fluorescence melt of hairpins on a sequencing array, two-state fit, raised by 9.35 °C to match UV melts; conditions: sodium 0.088 M
Procedure, shortened: as §1

Row | Sequence | folding enthalpy [1] [kcal/mol] | Tm [2] [°C]
1 | GATCAGCATTCTGATC ((((((....)))))) | -39 | 48.8
2 | GATCAGCCCGCTGATC ((((((....)))))) | -47.1 | 58.3
3 | GATCAGCCTACTGATC ((((((....)))))) | -35.2 | 49.9
4 | GATCAGCCTCCTGATC ((((((....)))))) | -34.4 | 49.1
5 | GATCAGCGAGCTGATC ((((((....)))))) | -44.7 | 61.4
6 | GATCAGCGGTCTGATC ((((((....)))))) | -32.1 | 49.9
7 | GATCAGCGTCCTGATC ((((((....)))))) | -32.4 | 49
8 | GATCAGGAAGCTGATC ((((((....)))))) | -34.2 | 53.9
9 | GATCAGGAATCTGATC ((((((....)))))) | -41.8 | 54.8
10 | GATCAGGACCTGATC ((((((...)))))) | -40.4 | 49.6
11 | GATCAGGATTCTGATC ((((((....)))))) | -38.6 | 49.8
12 | GATCAGGCCTCTGATC ((((((....)))))) | -49.2 | 52.1
13 | GATCAGGGACTGATC ((((((...)))))) | -39.5 | 59.6
14 | GATCAGGGGCCTGATC ((((((....)))))) | -33.1 | 53
15 | GATCAGGGTCCTGATC ((((((....)))))) | -37.9 | 52.7
16 | GATCAGGGTGCTGATC ((((((....)))))) | -31.2 | 51.5
17 | GATCAGGTTCCTGATC ((((((....)))))) | -47.5 | 53.7
18 | GATCAGGTTTCTGATC ((((((....)))))) | -46.7 | 51.8
19 | GATCAGTAAACTGATC ((((((....)))))) | -37.4 | 50.8
20 | GATCAGTAACTGATC ((((((...)))))) | -37.8 | 47.9
21 | GATCAGTAGCTGATC ((((((...)))))) | -35.8 | 48.3
22 | GATCAGTAGTCTGATC ((((((....)))))) | -37 | 50.2
23 | GATCAGTATCCTGATC ((((((....)))))) | -33.3 | 48.7
24 | GATCAGTATCTGATC ((((((...)))))) | -34.9 | 48.5

Row | Sequence | folding enthalpy [1] [kcal/mol] | Tm [2] [°C]
25 | GATCAGTCACCTGATC ((((((....)))))) | -36.4 | 49.6
26 | GATCAGTCGACTGATC ((((((....)))))) | -53.5 | 55.5
27 | GATCAGTCTCCTGATC ((((((....)))))) | -39.1 | 49.4
28 | GATCAGTGAGCTGATC ((((((....)))))) | -36.1 | 56.2
29 | GATCAGTGCACTGATC ((((((....)))))) | -58.7 | 56.3
30 | GATCAGTGCTCTGATC ((((((....)))))) | -26.4 | 52.1
31 | GATCAGTGGGCTGATC ((((((....)))))) | -48.6 | 54.4
32 | GATCAGTGTACTGATC ((((((....)))))) | -33.1 | 59.1
33 | GATCAGTTAACTGATC ((((((....)))))) | -40.5 | 54.4
34 | GATCAGTTAGCTGATC ((((((....)))))) | -40.2 | 53.1
35 | GATCAGTTTACTGATC ((((((....)))))) | -49.2 | 59.6
36 | GATCAGTTTCTGATC ((((((...)))))) | -43.7 | 50.8
37 | GATCATAAAAATGATC ((((((....)))))) | -27.4 | 36.8
38 | GATCATAACGATGATC ((((((....)))))) | -31.5 | 45.9
39 | GATCATAATAATGATC ((((((....)))))) | -35.4 | 45.4
40 | GATCATAATTATGATC ((((((....)))))) | -42 | 47.8
41 | GATCATACAGATGATC ((((((....)))))) | -35.8 | 44.4
42 | GATCATACCAATGATC ((((((....)))))) | -39.4 | 48.4
43 | GATCATACCCATGATC ((((((....)))))) | -38.6 | 46.5
44 | GATCATACTTATGATC ((((((....)))))) | -37 | 48.5
45 | GATCATAGGAATGATC ((((((....)))))) | -26 | 44.3
46 | GATCATATCAATGATC ((((((....)))))) | -27.9 | 48.3
47 | GATCATATCATGATC ((((((...)))))) | -37.2 | 50.4
48 | GATCATATCGATGATC ((((((....)))))) | -34.3 | 47.4

— the array DNA melting data of Ke et al. (doi:10.1101/2024.01.08.574731)
